CXCR6 inh = CXCR6 receptor inhibitors, primary screen, cell-based, beta-arrestin, luminescence, CHO-K1 PathHunter, 1536-well | C-X-C chemokine receptor type 6 (Homo sapiens), O00574 | inhibition, % at 20 µM | actives 0.36% (n = 360,000) | AID 602244, 2012; in the data active = inhibition above about 34%, passing the limit was not always enough;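 note: antagonist mode with CXCL16 agonist at 10 nM final; 0% = 10 nM CXCL16 with DMSO and 100% = unstimulated wells without agonist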
Target sequence (O00574 whole entry, looked up): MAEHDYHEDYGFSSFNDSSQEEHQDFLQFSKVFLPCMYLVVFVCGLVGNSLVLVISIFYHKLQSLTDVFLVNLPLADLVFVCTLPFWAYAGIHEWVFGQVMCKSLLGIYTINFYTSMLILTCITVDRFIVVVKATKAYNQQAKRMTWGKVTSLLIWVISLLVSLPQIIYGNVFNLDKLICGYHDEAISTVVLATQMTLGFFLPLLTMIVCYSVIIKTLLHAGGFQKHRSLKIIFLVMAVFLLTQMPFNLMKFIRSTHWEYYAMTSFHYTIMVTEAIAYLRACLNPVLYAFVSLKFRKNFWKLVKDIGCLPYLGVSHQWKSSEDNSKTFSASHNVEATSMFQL
EBI2 block = EBI2 receptor antagonists, beta-arrestin recruitment, primary screen, cell-based, luminescence, 7a,25-OHC stimulation, uHTS | actives 0.81% (n = 360,000) | AID 651636, 2012 | 7a,25-OHC stimulated | G-protein coupled receptor 183 (Homo sapiens), P32249 | inhibition, % at 5 µM; in the data active = inhibition above about 38%;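 note: enzyme fragment complementation signal reports receptor beta-arrestin coupling in cells; 0% = agonist plus DMSO wells and 100% = wells without agonist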
Target sequence (P32249 whole entry, looked up, the tested form may be a part): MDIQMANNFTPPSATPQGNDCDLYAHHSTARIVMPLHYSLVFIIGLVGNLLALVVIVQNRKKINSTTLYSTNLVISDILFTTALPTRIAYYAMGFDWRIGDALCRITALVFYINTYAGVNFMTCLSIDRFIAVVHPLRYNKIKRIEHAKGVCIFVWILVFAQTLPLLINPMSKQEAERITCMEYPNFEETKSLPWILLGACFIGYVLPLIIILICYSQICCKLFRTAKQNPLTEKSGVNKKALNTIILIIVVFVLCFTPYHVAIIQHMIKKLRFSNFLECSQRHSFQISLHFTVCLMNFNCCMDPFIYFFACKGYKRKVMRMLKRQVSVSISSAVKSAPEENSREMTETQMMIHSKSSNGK
APJ agonist = agonists of human apelin receptor APJ, primary screen, CHO-K1 cells, PathHunter beta-arrestin, luminescence; 0% DMSO wells, 100% apelin; activation, % at 20 µM; actives 0.11% (n = 330,000);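 active = activation more than six SD over the plate average, tested at 20 µM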;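 note: 0% = DMSO alone and 100% = apelin-13 at 10 nM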
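Test system – PathHunter CHO-K1 APJ (AGTRL-1) beta-arrestin reporter cells · Input – 1000 cells/well · Compound – single test compound dose, 20 µM final, 1% DMSO · Times – compound stimulation 90 min at 25 °C, detection 60 min · Technique – beta-gal luminescence · Read-out basis – APJ–arrestin association signal · Control set – negative DMSO alone, positive Apelin-13 at 10 nM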
APJ antag = antagonists of human apelin receptor APJ, primary screen, CHO-K1 cells, beta-arrestin complementation, luminescence | inhibition, % at 20 µM | P35414 | actives 0.32% (n = 330,000) | AID 2521, 2010;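 active = inhibition above about 40% at 20 µM, limit read from the data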;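 note: cells challenged with 10 nM apelin-13 agonist together with compound; plate controls were apelin-13 plus DMSO wells for no effect and DMSO wells lacking apelin-13 for full effect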
CCR6 antagonist = CCR6 receptor antagonists, primary screen, cell-based, CHO-K1, luminescence, beta-arrestin, uHTS. AID 493098, 2011. actives 0.49% (n = 340,000). inhibition, % at 20 µM. CHO-K1 CCR6 PathHunter beta-arrestin, CCL20-stimulated;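 active = compounds whose inhibition of the agonist-driven luminescence signal at 20 µM reaches about 50%, limit read from the data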;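 note: cells stimulated with CCL20 at 14 nM final; plate controls were DMSO with CCL20 for no effect and DMSO without agonist for full effect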
CXCR6 antag conf = CXCR6 receptor antagonists, confirmation, cell-based, single concentration, beta-arrestin, luminescence; inhibition, % at 20 µM; actives 65% (n = 700); CHO-K1 CXCR6 PathHunter beta-arrestin; shares compounds with CXCR6 inh;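 active = mean inhibition over four retests above 40%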;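 note: receptor stimulated with 10 nM CXCL16 agonist; beta-galactosidase fragment complementation upon beta-arrestin recruitment to receptor; plate controls were CXCL16 plus DMSO for no effect and DMSO without CXCL16 for full effect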
The depositor's hits bear a star; x = no result shown. Most compounds without a hit are left out; they make up all but 1.5% or so of the library.

SMILES	CXCR6 inh	EBI2 block	APJ agonist	APJ antag	CCR6 antagonist	CXCR6 antag conf
Cc1ccc(-n2c(SCC(=O)Nc3ccc(C(=O)O)cc3)nnc2-c2ccncc2)cc1	-1.4	6.7	-2.7	11.7	12.3	x
CCOc1cc(/C=C2\N=C(SCC)SC2=O)cc([N+](=O)[O-])c1OC(C)=O	45.1*	10.2	-11.7	35.9	55.0*	58.9*
O=C(O)c1ccc(/C=C2/SC(=S)N(Cc3ccccc3)C2=O)cc1	11.0	10.0	x	x	-5.1	x
C/C(=N\NC(=O)COc1ccc(C(C)(C)C)cc1)c1ccc(-n2ccnc2)cc1	73.0*	11.7	-0.7	-31.0	-2.1	6.2
COc1ccc(Cn2c(=O)[nH]c3cc(C(=O)N4CCN(Cc5ccccc5)CC4)ccc3c2=O)cc1	1.0	2.6	5.4	-5.6	-8.9	x
CC(Oc1cccc(Cl)c1)C(=O)Nc1nc(-c2ccccn2)cs1 (centres undefined)	70.1*	-1.2	-11.0	29.6	87.5*	78.3*
Cc1ccccc1CS(=O)(=O)c1ncc(Cl)c(C(=O)Nc2ccc(F)cc2)n1	57.6*	52.9*	0.4	-0.2	x	58.2*
CCOc1cc(/C=N/NC(=O)C(=O)N2CCCC2)ccc1O	-2.2	1.2	-3.3	-7.4	-2.9	x
CCCC(C)Sc1nc2c([nH]1)c(=S)n(C)c(=O)n2C (centres undefined)	42.0*	1.6	x	x	40.1	15.8
Clc1nc(-c2ccccn2)nc2scc(-c3ccccc3)c12	51.3*	61.2*	1.9	15.5	13.8	24.6
CC(Oc1ccccc1)C(=O)Nc1nc(-c2ccccn2)cs1 (centres undefined)	37.5*	-7.3	-5.4	-2.6	x	64.0*
O=C(NCc1ccccc1F)C1CCCN(S(=O)(=O)N2CCOCC2)C1 (centres undefined)	-7.0	-4.7	-1.0	-5.2	-13.5	x
Cc1cc(C)cc(NC(=O)CCN2CCCC2)c1	5.1	-3.4	-3.7	7.2	-4.6	x
O=C(Nc1nc(-c2ccccc2)c(-c2ccccc2)o1)c1ccc(F)cc1	41.1*	5.1	-3.5	16.4	x	27.4
CCc1ccc(-c2cc(C(=O)NCCCn3ccnc3)c3ccccc3n2)s1	x	x	-0.1	5.0	x	x
CCN(Cc1ccccc1)C(=O)CSc1ncn[nH]1	3.1	6.6	-0.9	-3.7	14.3	x
Cc1ccc(F)cc1CNC(=O)C1CCC(=O)N(C2CC2)C1 (centres undefined)	38.4*	-8.4	-5.7	-1.6	-0.8	-5.1
Cc1ccc(C(=O)c2cc([N+](=O)[O-])ccc2N2CCN(C)CC2)cc1	58.6*	7.0	-0.9	-5.9	31.4	9.6
COc1ccc(CCCc2nnc(SCC(=O)N/N=C\c3ccc(O)c(OC)c3)o2)cc1C	-1.5	27.4	1.8	-15.6	11.4	x
CCn1nccc1C(=O)Nc1nc2ccccc2n1CCN1CCCCC1	63.8*	-1.9	1.2	18.1	54.4*	47.7*
CCOc1ccc(N(CC(=O)N/N=C/c2ccccn2)S(=O)(=O)c2ccc(Cl)cc2)cc1	40.3*	5.2	-9.7	-9.2	18.6	41.1*
Cc1cccc(NC(=S)N/N=C/c2ccc([N+](=O)[O-])s2)c1	56.2*	31.5	-5.2	17.5	x	53.1*
CCOC(=O)C(C)C1(O)c2ccccc2-c2ncccc21 (centres undefined)	5.4	-1.8	-0.7	9.7	-16.4	x
CCOc1cc(/C=C2\N=C(SC)SC2=O)cc([N+](=O)[O-])c1OC(C)=O	41.8*	2.4	-5.1	23.3	32.2	40.3*
O=C1c2cccc3c([N+](=O)[O-])ccc(c23)C(=O)N1Cc1cccnc1	59.5*	38.7	x	x	x	65.3*
SMILES	CXCR6 inh	EBI2 block	APJ agonist	APJ antag	CCR6 antagonist	CXCR6 antag conf
Clc1ccc(-c2nc3c4ccccc4ccn3c2Cc2ccccc2)cc1	44.0*	10.9	x	x	x	9.8
Cc1ccc(OCC(=O)NCCC2=CCCCC2)cc1	6.4	4.5	-3.0	6.9	-2.0	x
O=c1[nH]c(SCc2ccc(Cl)cc2)nc2ccccc12	82.5*	-3.1	-2.5	19.4	-9.1	15.0
O=C(c1ccc2c(c1)OCO2)N1CCN(S(=O)(=O)c2ccccc2)CC1	-14.8	2.7	-2.1	-39.3	-1.7	x
COC(=O)c1ccc(C(=O)OC)c(-n2c(=O)c3ccccc3c3ccccc3c2=O)c1	39.8*	6.3	-3.0	17.7	57.4*	39.5
CCOc1cc(/C=N/N=C/c2ccc(O)c(OCC)c2)ccc1O	-2.5	3.5	-3.7	22.7	8.1	x
Nc1nc(COc2ccccc2)cs1	59.3*	-10.6	-4.3	14.4	-13.1	3.0
CC1=NN(/C(=N\c2nnc(C)s2)Nc2ccc(C(C)(C)C)cc2)[C@H](c2ccc(C)cc2)S1	39.9*	6.8	-5.9	25.0	27.2	18.8
Cc1cnc(C(=O)Nc2cccc3cccnc23)cn1	51.4*	12.3	x	x	56.0*	40.0
COc1ccc(C(=O)/C=C/Sc2nc3ccccc3o2)cc1	45.5*	36.4	3.1	1.1	61.8*	44.6*
COc1cc2c(cc1OC)CN(C(=O)CSc1nc(N)c(C#N)cc1C#N)CC2	45.7*	-3.0	-3.4	5.6	-15.6	4.3
O=C(NCc1cccc2ccccc12)c1cccs1	-6.8	-2.5	-3.8	-0.7	1.2	x
CC(=O)OC1CCC2(C)C(CCC3C4CC=C(C(C)=O)C4(C)OC(=O)CC32)C1 (centres undefined)	50.4*	51.8*	x	x	x	45.8*
COc1cccc(NC(=S)NC(=O)c2cncc(Br)c2)c1	34.7	2.4	-3.2	19.6	43.1	x
Oc1csc(Cc2nc(-c3ccc(Br)cc3)cs2)n1	4.6	3.7	-3.1	-8.1	20.6	x
Cc1ccc(NC(=O)c2ccc(Cl)c(N3C(=O)C=CC3=O)c2)cc1	94.4*	-8.8	3.1	-4.6	x	24.9
COC(=O)c1cc(=O)n(Cc2ccc(OC)cc2)c(=NCc2ccc(OC)cc2)s1	2.0	42.4	-3.3	4.4	30.0	x
O=S(=O)(c1ccc(Br)s1)N1CCNCC1	-1.8	-12.6	-4.4	-30.2	8.9	x
CCOC(=O)C1=NN(C(=O)c2ccccc2)C(O)(c2ccc(C)cc2)C1 (centres undefined)	8.3	-2.5	-3.2	-2.7	12.3	x
COc1ccc2nc(C)cc(Nc3ccc(C)cc3)c2c1	58.5*	16.0	-1.8	3.9	11.7	1.3
O=C(CCNC(=O)c1ccc([N+](=O)[O-])cc1)NCc1ccco1	-2.0	2.3	-2.3	4.5	3.1	x
CCC1=NN(C(=O)c2ccc(Br)cc2)C(O)(c2ccccc2)C1 (centres undefined)	48.1*	15.6	-5.0	30.4	73.4*	33.6

Screening data (PubChem BioAssay)
